Screening data from PubChem BioAssay.
In the library only some 2.5% were active in any assay of this set; here they are far more common.
Vif imaging = inhibitors of HIV Vif. HEK293T cells, Vif self-association by quenched fluorescence, imaging, 24 h. 340,000 compounds, 0.35% hits. inhibition, % at 7.49 µM; in the data active = inhibition above about 50%, passing the limit was not always enough; inconclusive = no clear call, values can overlap the other calls; inactive = below about 31%
SR-BI DiI-HDL act = enhances SR-BI lipid uptake from DiI-HDL. CHO ldlA[mSR-BI] cells, DiI-HDL uptake fluorescence, 3 h; 100 = double the neutral-control signal. activation, % at 12.5 µM. AID 504775. 320,000 compounds, 0.096% hits;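 active = mean replicate activation of at least 60% and every replicate at or above 60%; inconclusive = mean or all-replicate condition met, but not both; inactive = mean below 60% and not all replicates reaching 60%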;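 also: 0% = median plate neutral-control signal and 100% = twice that signal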
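Material: SR-BI-overexpressing, LDLR-lacking CHO cells | Dosing: Single compound concentration, delivered by pin transfer | Probe or stimulus: Labelled HDL, 10 µg/mL | Signal: Bottom-read cell fluorescence after medium removal, ex 550/em 595 nm | Schedule: 3 h, 37 °C | Evaluation: HDL uptake via cellular fluorescence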
SR-BI HDL uptake = inhibitors of mouse SR-BI mediated HDL lipid uptake. 320,000 compounds, 0.96% hits. AID 488896. ldlA[mSR-BI] CHO cells, DiI-HDL uptake fluorescence, 3 h. Q61009. inhibition, % at 12.5 µM;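 active = mean replicate inhibition of at least 70% and a set share of replicates each scoring 70 or more; inconclusive = meets just one of the two criteria; inactive = fails both criteria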;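 also: 0% = median of neutral control wells and 100% = median of positive control wells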
Target sequence (Q61009 whole entry, looked up): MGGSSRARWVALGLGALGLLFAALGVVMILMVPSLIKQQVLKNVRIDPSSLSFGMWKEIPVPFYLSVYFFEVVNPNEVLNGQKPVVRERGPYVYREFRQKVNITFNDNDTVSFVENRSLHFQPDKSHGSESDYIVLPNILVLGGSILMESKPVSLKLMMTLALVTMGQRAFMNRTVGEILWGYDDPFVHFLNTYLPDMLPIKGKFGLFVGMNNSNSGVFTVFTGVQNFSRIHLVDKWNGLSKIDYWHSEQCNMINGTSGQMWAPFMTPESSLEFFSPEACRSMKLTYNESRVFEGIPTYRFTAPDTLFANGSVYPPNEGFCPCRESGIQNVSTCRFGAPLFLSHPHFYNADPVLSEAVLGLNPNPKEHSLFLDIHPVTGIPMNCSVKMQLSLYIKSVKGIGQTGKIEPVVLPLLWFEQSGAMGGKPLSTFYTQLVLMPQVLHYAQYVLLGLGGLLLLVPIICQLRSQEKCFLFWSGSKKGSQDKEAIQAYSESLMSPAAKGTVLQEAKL
TAG inh = triacylglycerol accumulation inhibition. inhibition, % at 12.5 µM. AID 651582. 230,000 compounds, 0.66% hits. H9c2 cells, Nile Red lipid (TAG) fluorescence; cells loaded with 200 µM oleic acid;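 active = pattern-corrected inhibition of lipid staining of at least 50% with the nuclear-stain viability signal not falling by more than 50%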;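 also: 0% = DMSO wells and 100% = triacsin C control wells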
SMARCA2 act = increases SMARCA2 function in MMTV reporter cells; MG213 cells, MMTV-luciferase reporter, dexamethasone, overnight; activation, % at 9.1 µM; 370,000 compounds, 1% hits; AID 652017; in the data active = activation above about 7.8%;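 also: 0% = vehicle wells and 100% = reference activator wells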
An asterisk follows results filed as active; ? = inconclusive; . = no result shown.

SMILES | Vif imaging | SR-BI DiI-HDL act | SR-BI HDL uptake | TAG inh | SMARCA2 act
C=CCn1c(O)c(C2=c3ccccc3=NC2=O)s/c1=N/c1nccs1 | 88* | -15 | 13 | 25 | 1
COc1ccccc1CN1Cc2ccccc2Oc2ccccc2S1(=O)=O | . | . | . | . | -1
Cc1ccc2nc(/C(C#N)=C\c3ccc(N4CCOCC4)o3)[nH]c2c1 | -4 | -50 | 50 | -145 | 0
N=c1oc2ccccc2cc1C(=O)NC1CCCCCC1 | 4 | 8 | -8 | -5 | 3
O=c1c2ccccc2nc(N/N=C/c2c(O)ccc3ccccc23)n1O | 9 | -129 | 129* | 49 | 2
COc1ccc(/C=C/C(=O)c2cc(F)ccc2OC(=O)c2ccccc2OC)cc1OC | 91* | -49 | 49 | 56* | 1
C/C(N)=C(/C#N)C(=O)CSc1nnc(Cc2ccccc2F)n1N | 0 | 23 | -23 | 13 | 4
CCCCCc1cc(=O)oc2c(C(CCN3CCCC(C)C3)c3ccc4c(c3)OCO4)c(OC)cc(OC)c12 (stereo unspecified) | 7 | -8 | 8 | 78* | 1
COc1ccc(C(=O)NNC(=O)C(NC(=O)c2cc(OC)cc(OC)c2)C(C)C)cc1 (stereo unspecified) | 7 | 0 | 0 | -3 | 0
CC(Cc1ccccc1)NC(=O)c1ccc([N+](=O)[O-])cc1 (stereo unspecified) | 9 | 14 | -14 | 2 | 7.8*
COc1ccc(C)cc1NC(=O)CCc1c(C)nn(-c2ccc(N3CCCCC3)nn2)c1C | 1 | -71 | 71* | . | 1
COc1cc2nc(NCC3CCCO3)n3nc(-c4cccnc4)nc3c2cc1OC (stereo unspecified) | -9 | -54 | 54 | . | 0
O=c1c2c([N+](=O)[O-])cc([N+](=O)[O-])cc2sn1-c1ccc(Br)cc1 | 7 | -79 | 79* | -15 | .
Cc1oc2nc(SCC(=O)NC3CCCCC3)nc(N)c2c1C | 6 | 389* | -388 | 7 | -1
CC(C)C[C@H]1COc2cc(NCc3ccc(Cl)c(Cl)c3)ccc2S(=O)(=O)N1 | . | . | . | . | -2
CCOc1ccccc1C(=O)NCC(=O)OCCOc1cccc(Cl)c1 | 13 | 4 | -4 | -9 | 0
CCCCCCCc1c(O)nc(SCCN(C)C)[nH]c1=O | 4 | 272* | -272 | 9 | -3
O=C1CC(SC(=Nc2ccccc2)Nc2ccccc2)C(=O)N1c1cccc(Cl)c1 (stereo unspecified) | -4 | -78 | 78* | . | 0
CCCCCCCCN1C(=O)[C@@H](CC(=O)NCC23CC4CC(CC(C4)C2)C3)C[C@@]2(C(=O)OC)C1=C[C@H](C(C)(C)C)O[C@@H]2C | . | . | . | . | -9
CN(C)S(=O)(=O)c1cccc(NC(=O)c2cccc(S(=O)(=O)N3CCCCCC3)c2)c1 | -2 | -77 | 77* | 2 | -4
O=C1/C(=C\c2ccco2)CCC/C1=C\c1ccco1 | -5 | -19 | 19 | . | 16*
C=CCNC(=S)N/N=C/c1ccc(-c2ccc(Cl)cc2Cl)o1 | 0 | -71 | 71* | 0 | -2
COCCCNC(=O)C[C@H]1C[C@@]2(C(=O)OC)C(=C[C@H](COCc3ccccc3)O[C@@H]2C)N(CCC2=CCCCC2)C1=O | . | . | . | . | 8
COc1cc(C=C2CCCC(=Cc3ccc(OCC4CO4)c(OC)c3)C2=O)ccc1OCC1CO1 (stereo unspecified) | 62* | . | . | 46 | 4
CCOc1cccc(/C=N/NC(=S)Nc2ccccc2[N+](=O)[O-])c1O | 3 | -128 | 128* | -18 | -6
SMILES | Vif imaging | SR-BI DiI-HDL act | SR-BI HDL uptake | TAG inh | SMARCA2 act
CCCCCCN1CCN(C2CN(Cc3cn(Cc4ccc(C(F)(F)F)cc4)nn3)S(=O)(=O)C2)CC1 (stereo unspecified) | . | . | . | . | -2
CC(C)(C)N(Cc1ccccc1)C(=O)COC(=O)CN1C(=O)C2CC=CCC2C1=O (stereo unspecified) | 1 | 14 | -14 | 2 | -2
CC(=O)n1cc(N(C(=O)CCl)c2ccc(C)cc2)c2ccccc21 | 1 | . | . | 65* | -13
COc1ccc(-c2csc(Nc3ccc(S(N)(=O)=O)cc3)n2)cc1 | 10 | 108* | -108 | . | -2
COc1ccc(Br)cc1/C=N/NC(=O)c1cccnc1 | 2 | -33 | 33 | 9 | -1
O=C(N/N=C/c1ccccc1O)c1ccc2c(c1)OCO2 | -5 | -81 | 81* | . | -2
Cc1ccc(-c2c(C(=O)N/N=C/c3sccc3C)nnn2-c2nonc2N)cc1 | 31 | -85 | 85* | . | -2
CC1(C)CC(CC(=O)NC(=S)Nc2ccc([N+](=O)[O-])cc2)C(=O)O1 (stereo unspecified) | 5 | -90 | 90* | -13 | -1
c1ccc(Cn2c(-c3ccco3)nc3nc4ccccc4nc32)cc1 | 4 | -4 | 4 | -2 | 6
Cc1occc1C(=O)N/N=C/C1=C(N2CCOCC2)C(=C/c2ccc(Cl)cc2Cl)/CC1 | 133* | -86 | 86* | 3 | 6
COCCSc1ccccc1C(=O)Nc1cc([N+](=O)[O-])ccc1OC | 27 | -83 | 83* | -1 | 2
Cc1ccc2nc(-c3ccc(NC(=O)COC(=O)c4ccc(Br)o4)cc3)sc2c1 | 2 | -19 | 19 | . | 9.3*
CCOc1ccc(C(=O)Nc2c3c(nn2C(C)(C)C)CSC3)cc1OCC | -6 | -75 | 75* | . | -4
C[C@H](O)[C@@H]1CN2CCc3ccc(-c4ccc5c(c4)OCO5)cc3[C@@H]2C[C@@H]1N(C)C(=O)NC1CCCCC1 | . | . | . | . | -3
O=C(CN(C(=O)CNC(=O)c1ccco1)c1ccc(F)cc1)NC1CCCC1 | 4 | . | . | . | -3
CC(C)=CCc1cc([C@@H]2CC(=O)c3ccc(O)c(CC=C(C)C)c3O2)ccc1O | -2 | -16 | 16 | . | 0
O=C(c1cc(-c2ccc(Cl)c(Cl)c2)on1)N1CCCCCC1 | -12 | . | . | . | 2
COC(=O)c1cc2c(c3c4ccccc4n(S(=O)(=O)c4ccc(C)cc4)c13)C(=O)N(C)C2 | . | . | . | . | 7.9*
C/C(=N\NC(=O)c1c(Cl)c(C)nn1C)c1ccc(NC(=O)C2CCC2)cc1 | 25 | -31 | 31 | 25 | 1
CCN(CC)CCCNC(=O)Cc1c(C(=O)O)n(C)c2ccccc12 | . | -1 | 1 | -1 | -4
O=C(NNC(=O)c1cc2cc(Br)ccc2oc1=O)c1ccc(O)cc1O | 31 | -83 | 83* | -15 | -2
CCc1ccc2c(c1)/C(=N/OC)C(=O)N2 | 0 | -17 | 17 | 0 | 0
COc1ccc2nc(/N=C(\N)NC(=O)C(C)(C)C)nc(C)c2c1 | . | 20 | -20 | 26 | 4
